# Source: PubChem BioAssay
# Hits are enriched below; roughly 2.3% of the tested compounds scored in any of these assays.
# TRPC4 block = blocks the mouse TRPC4 cation channel | hit rate 0.39% among 300,000 | HEK293 TRPC4beta/mu-opioid, DAMGO-evoked Fluo4 calcium flux; hits give low values | B-score at 10 µM | AID 2247;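 active = B-score over 3 SD under the library average, no early fluorescence shift, positive overall ratio signal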
#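 material = TRPC4beta/mu-opioid receptor HEK293 cell line | probe or stimulus = sequential submaximal and maximal DAMGO stimulation | compound dosing = one concentration per compound | measured by = Fluo4 Ca2+ flux fluorescence | evaluation = integrated fluorescence ratio relative to baseline, converted to per-well B score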
# TRPC6 act = activates the mouse TRPC6 cation channel; Q61143; HEK293-TRPC6 membrane potential dye fluorescence; hits give high values; B-score at 10 µM; hit rate 0.13% among 310,000;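 active = B-score of the integrated fluorescence ratio above library mean plus 3 SD, and starting fluorescence ratio within library mean plus 5 SD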;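 note: higher score means more depolarization so channel activation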
# Target sequence (Q61143 whole entry, looked up): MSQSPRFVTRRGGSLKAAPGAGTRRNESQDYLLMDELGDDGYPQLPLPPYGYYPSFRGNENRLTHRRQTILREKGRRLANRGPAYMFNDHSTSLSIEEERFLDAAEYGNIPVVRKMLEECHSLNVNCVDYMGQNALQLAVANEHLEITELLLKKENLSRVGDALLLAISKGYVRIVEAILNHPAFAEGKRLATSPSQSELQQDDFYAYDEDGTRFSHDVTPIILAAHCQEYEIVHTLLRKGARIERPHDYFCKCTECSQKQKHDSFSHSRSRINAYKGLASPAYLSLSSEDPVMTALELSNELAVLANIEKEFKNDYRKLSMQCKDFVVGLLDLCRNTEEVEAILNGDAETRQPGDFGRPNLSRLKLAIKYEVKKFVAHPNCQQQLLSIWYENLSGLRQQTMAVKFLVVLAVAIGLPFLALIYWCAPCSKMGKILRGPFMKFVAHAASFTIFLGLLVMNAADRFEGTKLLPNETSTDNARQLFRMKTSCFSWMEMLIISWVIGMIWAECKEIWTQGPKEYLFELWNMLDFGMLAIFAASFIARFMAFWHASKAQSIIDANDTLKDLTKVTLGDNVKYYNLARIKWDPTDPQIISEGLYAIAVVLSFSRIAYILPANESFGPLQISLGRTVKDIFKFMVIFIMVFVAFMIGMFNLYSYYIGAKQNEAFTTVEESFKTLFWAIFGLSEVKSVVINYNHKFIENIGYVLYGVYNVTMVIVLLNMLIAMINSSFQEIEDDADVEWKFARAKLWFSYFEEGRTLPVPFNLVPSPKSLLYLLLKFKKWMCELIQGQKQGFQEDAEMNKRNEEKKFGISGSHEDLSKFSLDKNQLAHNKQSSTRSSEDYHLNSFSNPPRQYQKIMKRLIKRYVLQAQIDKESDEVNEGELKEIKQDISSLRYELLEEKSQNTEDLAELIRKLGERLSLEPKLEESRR
# TRPC6 inhibitor = blocks the mouse TRPC6 cation channel | B-score at 10 µM | hit rate 1.1% among 310,000 | HEK293-TRPC6, membrane potential dye, ACh-evoked depolarization; hits give low values | Q61143;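 active = B-score under library mean minus 3 SD, initial fluorescence not abnormally high, positive integrated signal ratio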;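 note: B-score derived from integrated fluorescence ratio over the kinetic read; more negative B-score means stronger inhibition of depolarization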
# TRPC4 PAM = allosteric potentiators of mouse TRPC4 channel; hit rate 0.42% among 310,000; Q9QUQ5; HEK293 TRPC4beta/mu-opioid, DAMGO EC20, Fluo-4 Ca2+ flux; hits give high values; B-score at 10 µM;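 active = B-score of calcium response area above 5 SD of library B-scores, with initial fluorescence ratio within 5 SD of library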;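 note: B-score of integrated fluorescence ratio over time as area under calcium response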
# TRPC4 act = TRPC4 (mouse) channel activation; Q9QUQ5; HEK293 TRPC4beta/mu-opioid, Fluo4 calcium fluorescence; hits give high values; B-score at 10 µM; hit rate 0.49% among 310,000; AID 2237;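 active = B-score above 5 SD of library B-scores, and initial fluorescence ratio not above library mean plus 5 SD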;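 note: positive B-score marks a calcium rise read as TRPC4 activation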
#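 Assay system: HEK293 cells stably co-expressing mouse TRPC4beta and mu-opioid receptor / Timing: Fluo4 dye loading 45 min at room temperature, 110 s recording / Signal: Fluo4 calcium-sensitive dye fluorescence, kinetic, 1 Hz baseline / Read-out: integrated baseline-normalised fluorescence ratio, converted to per-well B score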
# TRPC4 sel inh 2 = mouse TRPC4 off-target activity of TRPC6 inhibitors, second screen; inhibition, % at 10 µM; shares compounds with TRPC6 inhibitor; AID 2776; hit rate 42% among 920; HEK293 TRPC4/MOR, membrane potential dye fluorescence; channel activated by saturating DAMGO dose;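 active = compounds whose fluorescence signal differed from control wells by over 3 SD, either direction, in both duplicate plates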
# TRPC4 spec = selectivity of TRPC6 inhibitors: effect on mouse TRPC4; shares compounds with TRPC6 inhibitor; HEK293 TRPC4/mu-opioid, membrane potential fluorescence; activity change, negative = inhibition, % at 10 µM; hit rate 61% among 920; AID 2777;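 active = rise or fall in signal beyond 3 SD of buffer-only wells in both replicate plates, either sign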;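 note: integrated kinetic ratio of fluorescence range over baseline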
# HEK293 MPD ctr 2-1 = second check of TRPC6 inhibitor effects in parental HEK293 cells; shares compounds with TRPC6 inhibitor; parental HEK293 membrane potential dye fluorescence; maximal acetylcholine challenge after compound addition; signal change vs control, % at 10 µM; hit rate 31% among 920; AID 2779;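 active = membrane potential signal moving either way by over 3 SD of the maximum-effect control, in both duplicate plates, meaning non-specific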
# HEK293 MPD ctr-1 = counter-screen for TRPC6 inhibitors: effect in parental HEK293 cells | shares compounds with TRPC6 inhibitor | parental HEK293 membrane potential dye fluorescence | membrane potential signal change, % at 10 µM | hit rate 60% among 920 | AID 2780;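 active = membrane potential signal shifting up or down by more than 3 SD of buffer-only wells, on both duplicate plates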
# HEK293 MPD ctr-2 = parental HEK293 nonspecific activity of TRPC6 modulators; membrane potential dye fluorescence; membrane potential signal change, % at 10 µM; shares compounds with TRPC6 inhibitor; hit rate 51% among 2,400; AID 488924;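 active = membrane potential signal moves up or down beyond 5 SD from buffer-only wells, on both duplicate plates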
# HEK293 MPD ctr 2-2 = second counter-screen for TRPC6 modulators: effect in parental HEK293 cells; shares compounds with TRPC6 inhibitor; membrane potential dye fluorescence; after compound, maximal acetylcholine stimulation; inhibition, % at 10 µM; hit rate 14% among 2,400;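 active = membrane potential signal drops by more than 5 SD from the mean control signal, in both duplicate plates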;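 note: plate controls were acetylcholine ECmax control wells for no effect and buffer only wells for full effect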
# TRPC4/MOR mod = tests whether TRPC6 modulators also affect mouse TRPC4; shares compounds with TRPC6 inhibitor; HEK293 TRPC4/mu-opioid, membrane potential fluorescence; percent change from control (negative = decrease, positive = increase), % at 10 µM; hit rate 69% among 2,400; AID 488927;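 active = membrane potential signal moved up or down beyond 5 SD of buffer control wells, in both duplicate plates, actives on both sides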;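 note: plate controls were assay buffer wells for no effect and DAMGO maximal-effect wells for full effect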
# TRPC4/MOR inh 2 = second check of whether TRPC6 modulators also affect mouse TRPC4 | shares compounds with TRPC6 inhibitor | inhibition, % at 10 µM | HEK293 TRPC4/mu-opioid, membrane potential dye fluorescence; stimulated with maximal-effect DAMGO | hit rate 55% among 2,400 | AID 488928;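 active = drop in membrane potential signal beyond 5 SD of the control wells in both duplicate plates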;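 note: TRPC4 counter screen for TRPC6 hits run under conditions tuned for TRPC6 not TRPC4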
# TRPC6 inh conf = confirmation of mouse TRPC6 inhibitors. inhibition, % at 10 µM. HEK293-TRPC6, membrane potential dye, ACh-evoked depolarization. shares compounds with TRPC6 inhibitor. hit rate 43% among 3,300;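 active = fluorescence ratio falls more than 5 SD below the full-stimulation control mean, in both duplicate runs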;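 note: integrated fluorescence ratio of peak minus minimum over baseline after agonist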
# TRPC6 act conf = mouse TRPC6 activator confirmation; shares compounds with TRPC6 inhibitor; HEK293-TRPC6 membrane potential dye fluorescence, FDSS; activation, % at 10 µM; hit rate 11% among 2,800; AID 488961;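 active = ratio signal rise beyond 5 SD above unstimulated control wells' mean, seen in both duplicate runs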;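 note: plate controls were buffer EC0 wells for no effect and acetylcholine ECmax response for full effect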
# * hit, by the source's call; i = inactive; · = not tested or not shown.
SMILES,TRPC4 block,TRPC6 act,TRPC6 inhibitor,TRPC4 PAM,TRPC4 act,HEK293 MPD ctr-2,HEK293 MPD ctr 2-2,TRPC4/MOR mod,TRPC4/MOR inh 2,TRPC6 inh conf,TRPC6 act conf,others
CC(=O)c1ccc(NC(=O)Nc2ccncc2)cc1,-6*,i,-5.2*,i,43*,-142%*,74%*,-12%*,52%*,48%*,i,
NC(=O)c1nsc(C(=O)N(c2ccc(F)cc2)C(C(=O)NCC2CCCO2)c2ccc3ncccc3c2)c1N (stereo not given),i,i,i,i,i,·,·,·,·,·,·,
COCCn1c(N)c(N(Cc2ccccc2)C(=O)Cc2c(Cl)cccc2Cl)c(=O)[nH]c1=O,i,i,i,i,i,·,·,·,·,·,·,
COc1ccc(CNCC(O)COc2ccc(C(C)(C)c3ccccc3)cc2)cc1 (stereo not given),i,i,i,i,i,·,·,·,·,·,·,
CCSc1nc(C)cc(Oc2ccc(=O)n(C)n2)n1,i,i,-8.6*,i,i,·,·,·,·,i,i,TRPC4 sel inh 2=i;TRPC4 spec=i;HEK293 MPD ctr 2-1=i;HEK293 MPD ctr-1=i
CCc1cc(=O)oc2c(C)c(OCC(=O)NCCCN3CCCC3=O)ccc12,i,i,i,i,i,·,·,·,·,·,·,
C/C=C/c1ccc(OCC(=O)N(CCOC)c2c(N)n(CCCC)c(=O)[nH]c2=O)c(OC)c1,i,i,i,i,i,·,·,·,·,·,·,
CCCCCNc1nc(N2CCCC2)c2c(c1C#N)CCN(C)C2,i,i,-6.6*,i,i,·,·,·,·,71%*,i,TRPC4 sel inh 2=41%*;TRPC4 spec=-22%*;HEK293 MPD ctr 2-1=i;HEK293 MPD ctr-1=-272%*
Cn1c(=O)c2c(nc(SCCN3CCCCC3)n2Cc2ccccc2)n(C)c1=O,i,i,-9.2*,33*,i,·,·,·,·,i,i,TRPC4 sel inh 2=42%*;TRPC4 spec=22%*;HEK293 MPD ctr 2-1=i;HEK293 MPD ctr-1=-392%*
CCOC(=O)C1=C(CS(=O)(=O)c2ccccc2)NC(=O)NC1c1cc(OC)c(O)c(OC)c1 (stereo not given),i,i,i,i,i,·,·,·,·,·,·,
CCC(=O)N1CCN(c2ccc(NC(=O)COc3ccccc3Cl)cc2)CC1,i,i,i,i,i,·,·,·,·,·,·,
O=C(NCC1CCCO1)c1cccc(S(=O)(=O)N(Cc2ccccc2)c2ccccc2)c1 (stereo not given),i,i,i,i,i,·,·,·,·,·,·,
CCCCN(C)CCNC(=O)c1nn(-c2ccc(OC)cc2)c(=O)c2c1c1ccccc1n2C,i,i,-5.7*,i,i,i,i,-16%*,68%*,i,i,
N=c1c(C(=O)NC2CCCC2)cc2c(=O)n3ccccc3nc2n1C1CCCCC1,i,i,-6.5*,i,i,-188%*,i,-30%*,50%*,44%*,i,
CN(CC(=O)NC1CCN(Cc2ccccc2)CC1)S(=O)(=O)c1ccc2c(c1)c(=O)n(C)c(=O)n2C,i,i,-6*,i,i,i,i,-11%*,i,i,i,
O=c1c2[nH]c3ccccc3c2ncn1C1CCCCC1,i,i,i,i,i,·,·,·,·,·,·,
CCC(C)(C)NC(=O)C1CC(=O)N(CCc2ccc(F)cc2)C1 (stereo not given),i,i,i,i,i,·,·,·,·,·,·,
O=C(CCn1c(=O)[nH]c2ccsc2c1=O)N1CCN(c2ccc([N+](=O)[O-])cc2)CC1,i,i,i,i,i,·,·,·,·,·,·,
Cc1ccc2nc(C)c3c(c2c1)SCC3,i,i,-5.2*,i,i,-170%*,i,-36%*,38%*,i,i,
CCOC(=O)C(C(=O)Nc1ccccc1)C1CCCCC1 (stereo not given),i,i,i,i,i,·,·,·,·,·,·,
O=C(Nc1ccccc1Cl)c1ccc(S(=O)(=O)NCC2CCCO2)cc1 (stereo not given),i,i,i,i,i,·,·,·,·,·,·,
Cc1c(CCOC(=O)CC23CC4CC(CC(C4)C2)C3)sc[n+]1Cc1ccccc1,-6*,i,-5.3*,i,i,i,i,i,40%*,56%*,i,
CCCN1CCC(=NNc2ccc(S(=O)(=O)N(CC)CC)cc2[N+](=O)[O-])CC1,i,i,-5.9*,i,i,i,i,-11%*,51%*,46%*,i,
Cc1ccc(-c2c[n+](CC(=O)N3c4ccccc4Sc4ccccc43)c3n2CCC3)cc1,i,i,-5.9*,i,i,i,i,-14%*,i,71%*,i,
NS(=O)(=O)c1ccc(CCNC(=O)COC(=O)/C=C/c2ccc(Cl)cc2)cc1,i,i,-5.4*,i,i,i,i,i,i,i,i,
C=CCc1cc(Cl)ccc1OCCN(C)C,·,i,-5*,i,i,i,i,8.0%*,i,i,i,
